Not all results are given here.
Apaf-1 act: activators of human Apaf-1 apoptosome; activity change, negative = activation, % at 20 µM; Apaf-1 apoptosome caspase-3 activation, DEVD-Rh110 fluorescence; hits give low values; 330,000 tested, 0.31% active; O14727;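 active = activity change at or below -40% at 20 µM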
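Assay system – biochemical Apaf-1 apoptosome reconstitution · Medium – 20 mM HEPES buffer, pH 7.5, containing CHAPS and BSA · Incubation – 30 min preincubation, 50 min reaction, room temperature · Measured by – Caspase-3-released Rh110 fluorescence, 540 nm emission, 480 nm excitation · Read-out – Caspase-3 cleavage activity downstream of Apaf-1 activation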
Rh110 act interf: counter-screen for Apaf-1 activators: fluorescence interference; shares compounds with Apaf-1 act; Rh110 fluorescence interference, quenched caspase reaction, Ex480/Em540; fluorescence interference (activity change), % at 20 µM, hits read low; 980 tested, under 10 active;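 active = mean activity change at or below -40% when tested at 20 µM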
Apaf-1 act conf2: Apaf-1 (human) activation, single-dose confirmed; reconstituted apoptosome caspase-3 activity, DEVD-Rh110 fluorescence; hits give low values; activity change, negative = activation, % at 20 µM; AID 504617; shares compounds with Apaf-1 act; 980 tested, 5% active;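 active = mean activity change at or below -40%, meaning activation of 40% or more, at 20 µM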
Apaf1 act interf: Apaf-1 activator counter-screen fluorescence artifact; fluorescence interference counterscreen, Apaf-1 activator assay; shares compounds with Apaf-1 act; EC50, µM; 55 tested, under 10 active; AID 588592; call rule not given here
Starred values were filed as active, the others as inactive; + = active, no number.

SMILES	Apaf-1 act	others
Cc1c2ccccc2nc2c(F)c(NCCO)c(F)c(F)c12	53.8
CC(=O)c1cccc(CN2CCN(C3CCCC3)C(CCO)C2)c1 (stereo not drawn)	-300.2*	Rh110 act interf=-2.1;Apaf-1 act conf2=11.8
COc1ccc(C[C@H]2CN3C(=NC[C@@H]3C(C)C)N2C[C@H](C)NC(=O)c2ccc(C)c(Br)c2)cc1	48.1
COc1ccc2c(c1)Cc1sc(NC(=O)c3ccco3)nc1-2	85.4
CN(C)CCOc1ccc(-c2c(-c3ccsc3)sc3ccccc23)cc1	71.3
Cc1cccc(NC(=O)CCN2CCC(C)CC2)c1	-54.1*	Rh110 act interf=2.3;Apaf-1 act conf2=0.7
Cc1oc2c(c1C(=O)N1CCC(C)CC1)C(=O)c1ccccc1C2=O	41.5
CCc1cc[n+](C2=C([O-])c3ccccc3C(=O)/C2=N\S(=O)(=O)c2cccs2)cc1	68.2
COc1ccc(C[C@H]2CN3C(=NC[C@@H]3C(C)C)N2CCNC(=O)c2ccc(C)c(Br)c2)cc1	46.6
CCCCn1c(N)c(N(CC)C(=O)CN2C(=O)NC(C)(c3ccccc3)C2=O)c(=O)[nH]c1=O (stereo not drawn)	-440.7*	Rh110 act interf=8.5;Apaf-1 act conf2=10.5
Nc1c(C(=O)NCc2ccco2)c2nc3ccccc3nc2n1CCc1ccc(F)cc1	77.6
CCN(CC(=O)Nc1ccc(NC(C)=O)cc1)C(=O)c1ccccc1Sc1ccccc1C#N	55.7
CCC(C)NCCOCCOc1ccc(Br)cc1 (stereo not drawn)	-47.5*	Rh110 act interf=1.9;Apaf-1 act conf2=11.2
Cc1cc(C)c2sc(N(CCCN(C)C)C(=O)c3ccc(S(=O)(=O)N(C)C4CCCCC4)cc3)nc2c1	40.1
CC(C)n1cnc2c(N(C)c3ccccc3)nc(N(CCN(C)C)Cc3ccccc3)nc21	44.0
Cc1c(CCOC(=O)CC23CC4CC(CC(C4)C2)C3)sc[n+]1CC(=O)c1ccc(Br)cc1	49.3
Cc1ccc(OCC(=O)N(Cc2nnc(-c3ccccc3Cl)o2)C2CC2)cc1C	56.2
COc1cc2c(cc1OC)C(c1ccc(-c3ccc(Cl)c(Cl)c3)o1)=NCC2	41.5
C#CCOCCOCCOCCNc1nc(N2CCN(C(=O)CCCCCCCCCCNC(=O)[C@H](CCCCN)n3cc(CCO)nn3)CC2)nc(N2CCN(C(=O)CCCCCCCCCCNC(=O)[C@H](CCCCN)n3cc(CCCC(=O)O)nn3)CC2)n1	59.1
Cn1c(SCc2ccc(F)cc2)nnc1-c1cnccn1	-155.9*	Rh110 act interf=4.1;Apaf-1 act conf2=9.1
Cc1cc(N2CCN(C)CC2)ccc1NC(=O)c1ccc(-c2ccc(Cl)cc2)o1	41.7
Oc1ccccc1CNc1cccc2cccnc12	94.7
CC(C)CCn1c(N)c(S(=O)(=O)c2cccs2)c2nc3ccccc3nc21	51.2
Cc1cc([N+](=O)[O-])c(C)cc1-c1ccc(/C=N/NC(=O)c2cccnc2)o1	55.3
O=C(COC(=O)c1cc(Cl)ccc1Cl)NCCN1C(=O)CSC1=O	43.2
SMILES	Apaf-1 act	others
O=C(C1CC(=O)N(c2ccc3c(c2)OCCO3)C1)N1CCCC(C(F)(F)F)C1 (stereo not drawn)	-44.8*	Rh110 act interf=4.7;Apaf-1 act conf2=2.3
CC(C(=O)O)N1C(=O)/C(=C/C=C/c2ccco2)SC1=S (stereo not drawn)	47.0
Oc1ccc(/C=N/N2CCCCC2)c(O)c1O	69.6
O=C(OCC(=O)N1CCN(S(=O)(=O)c2ccc(Cl)cc2)CC1)c1ccc([N+](=O)[O-])o1	69.1
CCN(Cc1ccccc1)C(=O)c1cccc(S(=O)(=O)N2CCN(c3ccc(F)cc3)CC2)c1	42.1
C[C@H](CO)N1C[C@H](C)[C@@H](CN(C)CC2CCCCC2)Oc2c(NC(=O)CCC(F)(F)F)cccc2C1=O	41.2
Cc1ccc(S(=O)(=O)/N=C2\C=C(Nc3ccc(O)cc3)C(=O)c3ccccc32)cc1	95.5
CC(C)(C)C1CCC(CN2C(Nc3ccccc3)=NC[C@@H]2Cc2ccccc2)CC1 (stereo partly drawn)	75.2
CC(C)(C)c1ccc(S(=O)(=O)/N=C2\C=C(NS(=O)(=O)c3ccccc3)C(=O)c3ccccc32)cc1	46.0
Nc1c(C(=O)NCc2ccc(F)cc2)c2nc3ccccc3nc2n1CCCN1CCOCC1	59.2
Cc1cc(=O)[nH]c(N/N=C/c2ccc(Cl)c([N+](=O)[O-])c2)n1	-73.4*	Rh110 act interf=4.4;Apaf-1 act conf2=9.2
CC1(C)N([O-])c2cc([N+](=O)[O-])ccc2[N+]1=O	66.4
COc1ccc(CN(C)C(=O)c2cc(S(=O)(=O)NCc3ccccc3)ccc2C)c(OC)c1	61.4
COCCNC(=O)c1cc2nc(-c3ccccc3)cc(C)n2n1	-169.1*	Rh110 act interf=12.2;Apaf-1 act conf2=13.6
CCCCC(=Nc1ccc(N)cc1)C1=C(O)C(C(=O)OC)C(C)(C)CC1=O (stereo not drawn)	61.6
Cc1cc(C)cc(NC(=O)C2CCN(S(C)(=O)=O)CC2)c1	-67.0*	Rh110 act interf=0.5;Apaf-1 act conf2=-0.1
O=C(NN=c1c(=O)c2ccccc2c1=O)c1ccccc1	96.4
Cc1cc(C)c2nc(N(CCCN(C)C)C(=O)c3ccc4c(c3)CCCC4)sc2c1	42.2
Nc1ccc2ncccc2c1	85.5
Cc1cccc(C)c1NC(=O)c1sc(Cl)nc1C	-201.0*	Rh110 act interf=9.8;Apaf-1 act conf2=10.7
Oc1cccc(/C=N/Nc2cc(N3CCCC3)nc(N3CCCC3)n2)c1	96.9
CC(C)CC(=O)NC(NC(=S)Nc1sc2c(c1C#N)CCCC2)C(Cl)(Cl)Cl (stereo not drawn)	-214.7*	Rh110 act interf=5.2;Apaf-1 act conf2=34.0
CN(Cc1nccs1)C(=O)CC1C(=O)NCCN1Cc1ccc(-c2ccccc2)cc1 (stereo not drawn)	-329.7*	Rh110 act interf=6.0;Apaf-1 act conf2=15.3
COC(=O)C(CCCCNC(=O)c1ccc([N+](=O)[O-])cc1)NC(=O)c1ccc([N+](=O)[O-])cc1 (stereo not drawn)	-48.0*	Rh110 act interf=8.1;Apaf-1 act conf2=12.7
c1coc(-c2nc(-c3ccco3)c(-c3ccco3)nc2-c2ccco2)c1	63.4
SMILES	Apaf-1 act	others
COc1ccc2c(c1OC)C(=O)OC2C1c2c(cc3c(c2OC)OCO3)CCN1C (stereo not drawn)	5.1
O=C1C=C(O)c2cccc(O)c2C1=O	43.8
O=C(NC(=S)Nn1cnc2c(cnn2-c2ccccc2)c1=O)c1ccc(Oc2ccccc2)cc1	40.7
Cc1nn(Cc2c(F)c(F)c(F)c(F)c2F)c(C)c1NC(=O)c1ccc(COc2ccc(Cl)cc2Cl)o1	46.3
O=C(CC1Nc2cccc3cccc(c23)NC1=O)Nc1ccc(F)cc1 (stereo not drawn)	95.6
CC12COC3(P(=O)(c4ccccc4)c4ccccc4)CC1CCC23CP(=O)(c1ccccc1)c1ccccc1 (stereo not drawn)	41.3
COC(=O)c1ccccc1-c1c2ccc(=N)cc-2oc2cc(N)ccc12	-332.4*	Rh110 act interf=+;Apaf-1 act conf2=-81.6*
CC(=O)N1CCn2c3c(c(=O)c4cc(C)ccc42)CCC31 (stereo not drawn)	73.1
O=C(c1ccc2nc(-c3ccco3)c(-c3ccco3)nc2c1)N1CCN(c2ncccn2)CC1	57.5
